Calls of active or inactive are those of the source. The calls are words filed in the database; no cut-off is given here.
What was measured:
NCI-H460 [1] = assay: Induction of apoptosis in human NCI-H460 cells assessed as viable cells at 10 uM after 6 hrs by annexinV-propidium iodide staining based flow cytometric analysis relative to control; format: functional; settings: NCI-H460, 6 h, read-out: Activity
Summary of the method: (§1)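 H460 cells plated for 6 h, then treated with 5, 10 or 20 μM. Cells washed, trypsin-EDTA detached and resuspended in PBS, then stained with annexin V and propidium iodide plus RNase and 0.1% Triton X-100 for 30 min at 37 °C before flow cytometry. Figure legend gives 6 h incubation.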

NCI-H460 [2] = assay: Induction of apoptosis in human NCI-H460 cells assessed as viable cells at 5 uM after 6 hrs by annexinV-propidium iodide staining based flow cytometric analysis relative to control; format: functional; settings: NCI-H460, 6 h, read-out: Activity; summary of the method: as §1
NCI-H460 [3] = assay: Induction of apoptosis in human NCI-H460 cells assessed as non-viable necrotic cells at 20 uM after 6 hrs by annexinV-propidium iodide staining based flow cytometric analysis relative to control; format: functional; summary of the method: as §1
NCI-H460 [4] = assay: Induction of XBP-1 protein expression level in human NCI-H460 cells at 5 to 20 uM after 6 hrs by Western blot analysis; format: functional, cell-based
Summary of the method: (§2)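 H460 cells exposed to 20 μM for varying times, or to a range of concentrations for 6 h. ATF-4 and XBP-1 protein measured by Western blot with actin as loading control.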

NCI-H460 [5] = assay: Cytotoxicity against human NCI-H460 cells after 72 hrs by MTT assay; format: functional, cell-based; settings: NCI-H460, 72 h
Summary of the method: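 H460 cells grown in RPMI 1640 with 5% FBS at 37 °C, 10% CO2, treated 24 h after seeding. Compounds in DMSO diluted into medium at final 100, 33.3, 11.1 and 3.7 μg/mL for 72 h. MTT (5 mg/mL in 0.9% NaCl) added for 3 h, formazan dissolved in DMSO and read at 570 nm; IC50 derived.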

NCI-H460 [6] = assay: Induction of apoptosis in human NCI-H460 cells at 20 uM after 6 hrs by flow cytometric analysis; format: functional; summary of the method: as §1
NCI-H460 [7] = assay: Induction of GRP78 protein expression in human NCI-H460 cells at 5 to 20 uM after 3 hrs by Western blot analysis; format: functional, cell-based
Summary of the method: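 H460 cells treated for 3 h; GRP78 protein detected by Western blot with actin as loading control.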

NCI-H460 [8] = assay: Decrease in p53 expression in human NCI-H460 cells at 20 uM after 12 hrs by Western blot analysis; format: functional, cell-based
Summary of the method: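 H460 cells exposed to 20 μM for varying times, or to a range of concentrations for 12 h. Lysates made in Tris-HCl pH 7.4/NaCl/NP40/SDS buffer with protease and phosphatase inhibitors, then probed for p53 by Western blot with chemiluminescent detection; bands quantified by densitometry.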

NCI-H460 [9] = assay: Cytotoxicity against human NCI-H460 cells assessed as reduction of cell viability at 5 to 30 uM after 24 hrs by CellTiter-Glo analysis; format: functional, cell-based
Summary of the method: (§3)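 H460 cells (5 × 10^3/well) seeded overnight, then given fresh medium containing compound from DMSO stock (final 5, 10, 20 μM; 2.5–30 μM in the figure) for 24 h. Viability measured with CellTiter-Glo and expressed as percent of vehicle-treated cells; Student's t test.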

[10] = target: Transcription factor Jun (Homo sapiens) (UniProt P05412); assay: Induction of c-Jun phosphorylation in human NCI-H460 cells at 20 uM after 12 hrs by Western blot analysis; format: cell-based
Summary of the method: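 H460 cells cultured in RPMI 1640 with 5% heat-inactivated FBS at 37 C, 10% CO2; exposed to 20 μM for a time course. Lysed at 0 C in Tris-HCl pH 7.4 buffer with NP40, SDS, and protease/phosphatase inhibitors. Phospho-c-Jun detected by Western blot with chemiluminescence, actin as loading control; band density quantified.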

NCI-H460 [11] = assay: Induction of GRP78 mRNA expression in human NCI-H460 cells at 5 to 20 uM after 3 hrs by real time quantitative PCR analysis; format: functional, cell-based
Summary of the method: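 H460 cells treated across a concentration range for 3 h. GRP78 mRNA quantified by RT-qPCR, normalized to β-actin and expressed as percent of vehicle.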

NCI-H460 [12] = assay: Induction of apoptosis in human NCI-H460 cells assessed as late apoptotic cells at 5 uM after 6 hrs by annexinV-propidium iodide staining based flow cytometric analysis relative to control; format: functional; summary of the method: as §1
NCI-H460 [13] = assay: Induction of CHOP mRNA expression in human NCI-H460 cells at 20 uM after 12 hrs by real time quantitative PCR analysis; format: functional, cell-based
Summary of the method: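 H460 cells exposed to a concentration range for 6 or 12 h. CHOP mRNA measured by RT-PCR/qPCR and normalized to β-actin.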

NCI-H460 [14] = assay: Induction of apoptosis in human NCI-H460 cells assessed as early apoptotic cells at 5 uM after 6 hrs by annexinV-propidium iodide staining based flow cytometric analysis relative to control; format: functional; summary of the method: as §1
NCI-H460 [15] = assay: Cytotoxicity against human NCI-H460 cells assessed as cell viability at 20 uM after 24 hrs by CellTiter-Glo analysis; format: functional; settings: NCI-H460, 24 h, read-out: Activity; summary of the method: as §3
NCI-H460 [16] = assay: Induction of apoptosis in human NCI-H460 cells assessed as activation of caspase 3 activity at 20 uM after 24 hrs by Western blot analysis; format: functional, cell-based
NCI-H460 [17] = assay: Induction of apoptosis in human NCI-H460 cells assessed as early apoptotic cells at 10 uM after 6 hrs by annexinV-propidium iodide staining based flow cytometric analysis relative to control; format: functional; summary of the method: as §1
NCI-H460 [18] = assay: Induction of ATF-4 protein expression level in human NCI-H460 cells at 5 to 20 uM after 6 hrs by Western blot analysis; format: functional, cell-based; summary of the method: as §2
NCI-H460 [19] = assay: Induction of apoptosis in human NCI-H460 cells assessed as viable cells at 20 uM after 6 hrs by annexinV-propidium iodide staining based flow cytometric analysis relative to control; format: functional; settings: NCI-H460, 6 h, read-out: Activity; summary of the method: as §1
NCI-H460 [20] = assay: Induction of apoptosis in human NCI-H460 cells assessed as early apoptotic cells at 20 uM after 6 hrs by annexinV-propidium iodide staining based flow cytometric analysis relative to control; format: functional; summary of the method: as §1
NCI-H460 [21] = assay: Induction of apoptosis in human NCI-H460 cells assessed as activation of caspase 9 activation at 20 uM after 24 hrs by Western blot analysis; format: functional, cell-based
NCI-H460 [22] = assay: Induction of apoptosis in human NCI-H460 cells assessed as late apoptotic cells at 10 uM after 6 hrs by annexinV-propidium iodide staining based flow cytometric analysis relative to control; format: functional; summary of the method: as §1
NCI-H460 [23] = assay: Induction of CHOP protein expression in human NCI-H460 cells at 20 uM after 6 to 24 hrs by Western blot analysis; format: functional, cell-based
Summary of the method: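 H460 cells treated for 6–24 h, or across a range of concentrations. CHOP protein measured by Western blot, densitometry expressed as percent of control; Student's t test.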

NCI-H460 [24] = assay: Induction of apoptosis in human NCI-H460 cells assessed as non-viable necrotic cells at 5 uM after 6 hrs by annexinV-propidium iodide staining based flow cytometric analysis relative to control; format: functional; summary of the method: as §1
NCI-H460 [25] = assay: Cytotoxicity against human NCI-H460 cells assessed as reduction of cell viability at 5 to 20 uM after 24 hrs by CellTiter-Glo analysis; format: functional, cell-based; summary of the method: as §3
NCI-H460 [26] = assay: Induction of apoptosis in human NCI-H460 cells assessed as non-viable necrotic cells at 10 uM after 6 hrs by annexinV-propidium iodide staining based flow cytometric analysis relative to control; format: functional; summary of the method: as §1
NCI-H460 [27] = assay: Induction of apoptosis in human NCI-H460 cells assessed as late apoptotic cells at 20 uM after 6 hrs by annexinV-propidium iodide staining based flow cytometric analysis relative to control; format: functional; summary of the method: as §1
NCI-H460 [28] = assay: Induction of apoptosis in human NCI-H460 cells at 5 to 30 uM after 24 hrs by flow cytometric analysis; format: functional, cell-based

Sequence of Transcription factor Jun (Homo sapiens) (P05412 whole entry): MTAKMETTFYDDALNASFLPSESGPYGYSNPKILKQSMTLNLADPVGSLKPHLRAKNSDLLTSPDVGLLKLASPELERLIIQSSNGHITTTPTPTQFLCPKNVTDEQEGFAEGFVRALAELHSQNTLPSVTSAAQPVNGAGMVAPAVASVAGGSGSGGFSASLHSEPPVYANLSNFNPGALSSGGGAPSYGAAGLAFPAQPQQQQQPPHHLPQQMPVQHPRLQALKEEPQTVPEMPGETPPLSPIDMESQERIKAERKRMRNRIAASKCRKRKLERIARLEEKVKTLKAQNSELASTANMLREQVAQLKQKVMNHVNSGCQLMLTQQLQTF

Molecule COc1cc(/C=C/C(=O)CC(=O)/C=C/c2ccc(O)c(OC)c2)ccc1O [CURCUMIN] has a viability at 10 µM (NCI-H460 [1]) of 89.2%, a viability at 5 µM (NCI-H460 [2]) of 87.9% and an Activity (NCI-H460 [3]) of 0.32%. For the same molecule, the Activity (NCI-H460 [4]) was “inactive”, the IC50 (NCI-H460 [5]) was 20.3 µM and the Activity (NCI-H460 [6]) was 12.02%. For the same molecule, the Activity (NCI-H460 [7]) was “inactive”, the Activity (NCI-H460 [8]) was “inactive” and the Activity (NCI-H460 [9]) was “inactive”. For the same molecule, the Activity [10] was “inactive”, the Activity (NCI-H460 [11]) was “inactive” and the Activity (NCI-H460 [12]) was 3.66%. For the same molecule, the Activity (NCI-H460 [13]) was “inactive”, the Activity (NCI-H460 [14]) was 7.97% and the viability at 20 µM (NCI-H460 [15]) was 70%. The Activity (NCI-H460 [16]) was “inactive”, the Activity (NCI-H460 [17]) was 8.57% and the Activity (NCI-H460 [18]) was “inactive”. The viability at 20 µM (NCI-H460 [19]) was 83.6%, the Activity (NCI-H460 [20]) was 12.02% and the Activity (NCI-H460 [21]) was “inactive”. The Activity (NCI-H460 [22]) was 2.06%, the Activity (NCI-H460 [23]) was “inactive” and the Activity (NCI-H460 [24]) was 0.46%. The Activity (NCI-H460 [25]) was “inactive”, the Activity (NCI-H460 [26]) was 0.23% and the Activity (NCI-H460 [27]) was 4.06%. For the same molecule, the Activity (NCI-H460 [28]) was “inactive”.

CN(C)CCCOc1ccc(/C=C2\CC/C(=C\c3ccc(OCCCN(C)C)cc3)C2=O)cc1 showed an IC50 (NCI-H460 [5]) of 8.31 µM.

O=C(/C=C/c1ccccc1Br)/C=C/c1ccccc1Br was tested, and the IC50 (NCI-H460 [5]) was 5.78 µM.
